The structures appear in SMILES notation.

As usually defined, the EC50 is the concentration that produces a half-maximal response. The IC50 is the midpoint of a concentration-inhibition curve. For orientation: logP means the decadic logarithm of the partition coefficient of the neutral form, usually between octanol and water. The low end stands for a more hydrophilic compound, the high end for a more lipophilic compound.

Data set [1] deals with T1, Nuclear receptor subfamily 1 group I member 2 (Homo sapiens, UniProt O75469).
T1 sequence (O75469 whole entry): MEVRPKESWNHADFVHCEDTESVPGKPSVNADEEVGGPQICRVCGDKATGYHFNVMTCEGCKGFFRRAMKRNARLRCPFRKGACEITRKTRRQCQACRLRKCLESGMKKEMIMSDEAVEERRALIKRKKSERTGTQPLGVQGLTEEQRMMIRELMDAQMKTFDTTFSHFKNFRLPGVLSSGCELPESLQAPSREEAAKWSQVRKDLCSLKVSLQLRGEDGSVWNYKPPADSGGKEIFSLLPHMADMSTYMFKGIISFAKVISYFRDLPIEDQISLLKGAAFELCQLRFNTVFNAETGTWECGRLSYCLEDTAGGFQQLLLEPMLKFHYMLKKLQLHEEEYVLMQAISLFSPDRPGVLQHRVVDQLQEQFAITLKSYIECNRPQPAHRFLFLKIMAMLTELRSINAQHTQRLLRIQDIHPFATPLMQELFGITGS
Put plainly: Agonist activity at VP16-fused human PXR expressed in HEK293 cells after 24 hrs by luciferase reporter gene assay. Type of data set: cell-based. The method, boiled down:
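HEK293 cells grown in DMEM with 5% FBS and penicillin/streptomycin at 37 °C, 5% CO₂. Seeded at 20% confluence 24 h before calcium-phosphate co-transfection with 150 ng receptor expression plasmid (PXR as a VP16 fusion), 500 ng luciferase reporter and 10 ng β-gal vector. Luciferase was normalized to β-galactosidase, in triplicate transfections.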
A general note: A reporter such as luciferase makes a cellular process visible.

Data set [2] concerns the target T2, Nuclear receptor ROR-alpha (Homo sapiens, UniProt P35398).
T2 sequence (P35398 whole entry): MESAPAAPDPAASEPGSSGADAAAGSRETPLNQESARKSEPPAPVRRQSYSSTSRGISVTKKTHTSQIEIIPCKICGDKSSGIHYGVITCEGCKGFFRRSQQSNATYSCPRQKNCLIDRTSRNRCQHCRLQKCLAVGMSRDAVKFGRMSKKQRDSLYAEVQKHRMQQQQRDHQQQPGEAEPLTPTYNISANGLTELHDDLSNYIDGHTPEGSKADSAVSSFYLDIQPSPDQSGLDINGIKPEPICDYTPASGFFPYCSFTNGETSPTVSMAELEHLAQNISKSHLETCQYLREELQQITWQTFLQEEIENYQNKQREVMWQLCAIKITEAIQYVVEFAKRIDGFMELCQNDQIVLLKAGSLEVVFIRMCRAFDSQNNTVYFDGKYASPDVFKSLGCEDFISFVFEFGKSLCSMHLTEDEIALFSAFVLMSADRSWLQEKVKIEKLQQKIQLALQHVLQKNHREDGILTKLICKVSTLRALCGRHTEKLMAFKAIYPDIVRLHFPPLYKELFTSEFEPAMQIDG
Put plainly: Inhibition of human RORalpha1 expressed in HEK293 cells after 24 hrs by luciferase reporter gene assay. Type of data set: cell-based.

In data set [3] the target is T3, Nuclear receptor ROR-gamma (Homo sapiens, UniProt P51449).
T3 sequence (P51449 whole entry): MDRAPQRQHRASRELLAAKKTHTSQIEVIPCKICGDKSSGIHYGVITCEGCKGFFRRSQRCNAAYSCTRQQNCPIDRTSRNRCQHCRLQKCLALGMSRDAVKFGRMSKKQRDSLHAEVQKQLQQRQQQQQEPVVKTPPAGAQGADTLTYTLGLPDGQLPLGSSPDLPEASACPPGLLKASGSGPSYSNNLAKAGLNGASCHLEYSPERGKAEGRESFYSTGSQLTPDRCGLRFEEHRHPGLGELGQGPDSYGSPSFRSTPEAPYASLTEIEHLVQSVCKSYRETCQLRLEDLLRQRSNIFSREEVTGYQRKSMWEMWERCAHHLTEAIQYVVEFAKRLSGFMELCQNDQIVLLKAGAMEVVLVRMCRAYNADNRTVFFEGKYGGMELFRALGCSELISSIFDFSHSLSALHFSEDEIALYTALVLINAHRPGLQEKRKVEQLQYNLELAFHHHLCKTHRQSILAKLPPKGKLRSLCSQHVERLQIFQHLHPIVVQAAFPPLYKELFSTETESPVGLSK
Put plainly: Inhibition of human RORgamma1 expressed in HEK293 cells after 24 hrs by luciferase reporter gene assay. The format is cell-based.

The nature of data set [4]: Octanol/water partition co-efficient, log P of the compound by HPLC method. Type of data set: physicochemical.
Data set [5] has as its target T4, Nuclear receptor ROR-alpha (Homo sapiens) (UniProt P35398).
T4 sequence (whole entry): T2 sequence (P35398 whole entry)
Put plainly: Agonist activity at human RORalpha1 expressed in HEK293 cells after 24 hrs by luciferase reporter gene assay. Type of data set: cell-based.

The target of data set [6] is T5, Nuclear receptor ROR-gamma (Homo sapiens) (UniProt P51449).
T5 sequence (whole entry): T3 sequence (P51449 whole entry)
Put plainly: Agonist activity at human RORgamma1 expressed in HEK293 cells after 24 hrs by luciferase reporter gene assay. Type of data set: cell-based.

In the case of `C[Si](C)(O)c1ccc(N(CC(F)(F)F)S(=O)(=O)c2ccccc2)cc1`, the EC50 in data set [1] (read-out: EC50) was 0.63 µM. In addition, the IC50 is more than 30 µM in data set [2] (read-out: IC50) and 11 µM in data set [3] (read-out: IC50).

For the compound `O=C(O)c1ccc(N(CC(F)(F)F)S(=O)(=O)c2ccccc2)cc1`, the EC50 entry in data set [1] (hek293) is given as “Not Active”. Moreover, the 50% inhibitory concentration (IC50) entry in data set [2] (hek293) and in data set [3] (hek293) was “Not Active” each time.

`C[Si](C)(O)c1ccc(N(Cc2ccccc2)S(=O)(=O)c2ccccc2)cc1` displayed a logP in data set [4] of 3.92. Besides, the EC50 in data set [1] (read-out: EC50) is 3.2 µM. Further, the half-maximal inhibitory concentration (IC50) in data set [2] (read-out: IC50) and in data set [3] (read-out: IC50) was more than 30 µM throughout.

In turn, `COCCN(c1ccc([Si](C)(C)O)cc1)S(=O)(=O)c1ccccc1` showed a log partition coefficient (logP) in data set [4] of 2.81. Also, the concentration giving a half-maximal response (EC50) in data set [1] (read-out: EC50) is 4.2 µM. In addition, the IC50 result in data set [2] (hek293) and in data set [3] (hek293) was “Not Active” in each case.

In data set [4], `CCCCN(c1ccc([Si](C)(C)O)cc1)S(=O)(=O)c1ccccc1` returned a logP of 4.05. Also, the EC50 in data set [1] (read-out: EC50) was found to be 6.5 µM. Moreover, the 50% inhibitory concentration (IC50) in data set [2] (read-out: IC50) and in data set [3] (read-out: IC50) was more than 30 µM each time.

`CN(c1ccc([Si](C)(C)O)cc1)S(=O)(=O)c1ccccc1`: the logP in data set [4] was 2.9. Moreover, the EC50 in data set [1] (read-out: EC50) stood at 3.4 µM. The results for the Activity in data set [5] and in data set [6] were 53% and 54%, respectively.

In the case of `C[Si](C)(O)c1ccc(NS(=O)(=O)c2ccccc2)cc1`, in data set [4], the lipophilicity (logP) turned out to be 2.22. In data set [1] (read-out: EC50), the EC50 worked out at 2.4 µM. Moreover, the IC50 result in data set [2] (hek293) and in data set [3] (hek293) was “Not Active” each time.

With `COC(=O)CN(c1ccc(C(C)(C)O)cc1)S(=O)(=O)c1ccccc1`, the lipophilicity (logP) in data set [4] amounted to 2.35. Also, the half-maximal effective concentration (EC50) result in data set [1] (hek293) is on record as “Not Active”. Further, the results for the IC50 result in data set [2] (hek293) and in data set [3] (read-out: IC50) were “Not Active” and more than 30 µM, respectively.

Turning to `CC(C)(O)c1ccc(N(CC(F)(F)F)S(=O)(=O)c2ccccc2)cc1`, the EC50 result in data set [1] (hek293) is recorded as “Not Active”. Further, the IC50 result in data set [2] (hek293) is “Not Active”; in data set [3] (read-out: IC50), more than 30 µM.

Consider `CCN(c1ccc([Si](C)(C)O)cc1)S(=O)(=O)c1ccccc1`, for which the logP in data set [4] stood at 3.2. Moreover, the EC50 in data set [1] (read-out: EC50) was 1.9 µM. Also, the IC50 in data set [2] (read-out: IC50) and in data set [3] (read-out: IC50) was more than 30 µM each time.

`C[Si](C)(O)c1ccc(N(CCc2ccccc2)S(=O)(=O)c2ccccc2)cc1`: the log partition coefficient (logP) in data set [4] amounted to 4.32. Further, the concentration giving a half-maximal response (EC50) in data set [1] (read-out: EC50) stood at 14 µM. Moreover, the IC50 in data set [2] (read-out: IC50) and in data set [3] (read-out: IC50) was more than 30 µM each time.

In data set [4], `COC(=O)CN(c1ccc([Si](C)(C)O)cc1)S(=O)(=O)c1ccccc1` had a lipophilicity (logP) of 2.79. The EC50 in data set [1] (read-out: EC50) worked out at 1.4 µM. Moreover, the half-inhibitory concentration (IC50) result in data set [2] (hek293) and in data set [3] (hek293) was “Not Active” in each case.
